PfGluPho inh = PfG6PD (Plasmodium falciparum) enzyme inhibition; PfGluPho enzyme, NADPH resazurin-diaphorase fluorescence; AID 504690; inhibition, % at 20 µM; 350,000 compounds, 0.78% hits;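 active means inhibition reaching at least a set limit at 20 µM in the primary screen, cut at about 59% in these data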;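 further: 0% = DMSO wells with substrate and 100% = DMSO wells lacking glucose-6-phosphate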
Diaph act CS = counter-screen for diaphorase-based assays: diaphorase activators and chemical reducers | Diaphorase/resazurin coupled assay, resorufin fluorescence, 16 min; stronger effect = higher value; 1 = vehicle wells, 0 = NADH-free wells | activation factor at 20 µM | 190,000 compounds, 0.005% hits | AID 1229;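 active means diaphorase activity raised at least twofold by the compound at 20 µM; inactive means activation factor below 2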
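Material: Clostridium kluyveri diaphorase, purified enzyme; Quantity: enzyme 0.07 U/mL final; Medium: HEPES pH 7.4 buffer with MgCl2 and Tween 20; Dosing: single compound dose of 20 µM, 1% DMSO final; Schedule: 16 min reaction at room temperature; Measured by: red resorufin fluorescence at 544/590 nm excitation/emission.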
Diaphorase inh = counter-screen for diaphorase-based assays: diaphorase inhibitors and chemical oxidizers. diaphorase resazurin-to-resorufin fluorescence, NADH, 16 min; bacterial (C. kluyveri) enzyme, not human. inhibition, % at 20 µM. 190,000 compounds, 0.69% hits;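 active means primary screen inhibition at 20 µM above a set limit, cut at about 50% in these data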;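 further: plate controls were DMSO with full reaction for no effect and wells lacking NADH for full effect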
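System: Diaphorase enzyme from Clostridium kluyveri | Amount: Enzyme working solution with 0.14 U/mL diaphorase | Benchmarks: No-NADH positive control and DMSO neutral control | Signal: Fluorescence of resorufin formed from resazurin, Ex 544/Em 590 nm | Schedule: 16-min room-temperature incubation before reading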
TbHK1 inh = T. brucei hexokinase 1 inhibition; inhibition, % at 10 µM; recombinant TbHK1, G6PDH-coupled NADH A340; 220,000 compounds, 0.11% hits; AID 1430;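 active means inhibition of 50% or more in the single-dose primary screen; inactive means inhibition below 50%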
G6PDH counter = counter-screen for G6PDH assay hits: L. mesenteroides G6PDH inhibition; Purified L. mesenteroides G6PDH, diaphorase/resazurin coupled fluorescence, 45 min; inhibition, % at 5 µM; 200,000 compounds, 0.12% hits; AID 1020; in the data active means inhibition above about 50%
HKDC1 inh = inhibitors of human hexokinase HKDC1; Q2TB90; recombinant HKDC1, G6PDH/diaphorase resazurin coupled fluorescence; inhibition, % at 20 µM; 340,000 compounds, 0.16% hits; AID 493160;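 active means inhibition above about 35% when tested at 20 µM, limit read from the data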;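 further: plate controls were DMSO wells with enzyme for no effect and DMSO wells lacking enzyme for full effect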
Target sequence (Q2TB90 whole entry, looked up): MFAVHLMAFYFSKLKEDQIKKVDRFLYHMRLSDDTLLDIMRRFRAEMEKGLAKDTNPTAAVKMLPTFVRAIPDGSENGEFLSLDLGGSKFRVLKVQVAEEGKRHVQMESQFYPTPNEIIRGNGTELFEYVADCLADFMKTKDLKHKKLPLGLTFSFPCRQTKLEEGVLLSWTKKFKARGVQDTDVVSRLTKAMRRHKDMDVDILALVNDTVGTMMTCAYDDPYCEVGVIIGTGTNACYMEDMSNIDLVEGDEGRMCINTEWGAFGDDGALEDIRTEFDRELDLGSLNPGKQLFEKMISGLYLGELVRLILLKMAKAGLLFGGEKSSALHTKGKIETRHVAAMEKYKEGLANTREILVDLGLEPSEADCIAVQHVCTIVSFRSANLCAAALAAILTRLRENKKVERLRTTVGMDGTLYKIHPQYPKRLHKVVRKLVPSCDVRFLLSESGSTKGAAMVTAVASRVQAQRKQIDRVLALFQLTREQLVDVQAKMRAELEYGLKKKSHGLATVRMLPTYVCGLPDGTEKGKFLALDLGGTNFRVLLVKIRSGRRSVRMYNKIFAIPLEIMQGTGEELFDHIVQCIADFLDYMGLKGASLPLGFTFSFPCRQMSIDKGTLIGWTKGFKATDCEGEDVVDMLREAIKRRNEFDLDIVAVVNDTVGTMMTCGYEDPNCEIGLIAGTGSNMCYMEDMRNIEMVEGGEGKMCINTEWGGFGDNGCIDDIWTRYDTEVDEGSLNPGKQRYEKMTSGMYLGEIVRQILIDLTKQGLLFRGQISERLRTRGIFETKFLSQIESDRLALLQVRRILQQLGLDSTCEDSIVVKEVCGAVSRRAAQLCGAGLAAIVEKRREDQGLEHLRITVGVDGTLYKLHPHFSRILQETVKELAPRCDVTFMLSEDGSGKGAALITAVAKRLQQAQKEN
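Assay system: recombinant HKDC1 hexokinase; detection: coupled resazurin fluorescence, excitation 525 nm, emission 613 nm; benchmarks: DMSO-plus-enzyme-mix negative control, buffer-substituted positive control; compound dosing: single 20 µM dose; schedule: 90 min at room temperature in dark; also added: glucose plus 1 mM ATP as hexokinase substrates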
PfGluPho conf = PfG6PD inhibition, single-dose confirmed | shares compounds with PfGluPho inh | recombinant PfGluPho, NADPH-diaphorase-resazurin fluorescence | inhibition, % at 20 µM | 2,400 compounds, 34% hits;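 active means inhibition of at least 50% at 20 µM in any single replicate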;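 further: 0% = DMSO with substrate and 100% = DMSO lacking glucose-6-phosphate substrate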
Diaphorase 10uM = inhibits diaphorase or oxidizes, flagging false PfG6PD hits; shares compounds with PfGluPho inh; diaphorase-coupled resazurin reduction, fluorescence, NADPH 10 uM; inhibition, % at 20 µM; 820 compounds, 39% hits;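 active means average inhibition reaching 50% or more with the compound at 20 µM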;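 further: resorufin red fluorescence formed as diaphorase reduces resazurin using NADPH; 0% = DMSO with enzyme and 100% = DMSO without enzyme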
Diaphorase 30uM = inhibits diaphorase or oxidizes, flagging false PfG6PD hits | shares compounds with PfGluPho inh | Diaphorase/resazurin coupled assay, resorufin fluorescence, 30 uM NADPH | inhibition, % at 20 µM | 820 compounds, 29% hits | AID 504863;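 active means inhibition averaging 50% or more, tested at 20 µM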;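 further: 0% = DMSO with enzyme and 100% = DMSO wells lacking diaphorase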
Starred values were filed as active, the others as inactive; · = not tested or not shown. An excerpt weighted towards active compounds, which were near 1.3% of everything screened.

SMILES | PfGluPho inh | Diaph act CS | Diaphorase inh | TbHK1 inh | G6PDH counter | HKDC1 inh | PfGluPho conf | others
CC(=O)Nc1ccc(NC(=O)COC(=O)c2c(-c3ccccc3)noc2C)cc1 | -6 | · | · | · | · | -6 | ·
c1ccc(Sc2ccncc2)cc1 | 12 | · | · | · | · | · | ·
COc1cccc(Oc2ccc(S(=O)(=O)N3CCOCC3)cc2[N+](=O)[O-])c1 | 25 | · | · | · | · | 6 | ·
O=[N+]([O-])c1cccc(CSC2=NCCN2S(=O)(=O)c2ccccc2)c1 | 72* | · | · | · | · | 2 | 19
CCNC(=O)NC(=O)C(C)OC(=O)C1CCN(S(=O)(=O)c2ccccc2C(=O)OC)CC1 (stereo not given) | -7 | 0.8 | 16 | 11 | 8 | -8 | ·
O=S(=O)(c1ccccc1)N1CCN=C1SCc1ccccc1 | 79* | 0.9 | 10 | -5 | 4 | -10 | 36
O=[N+]([O-])c1ccc(N/N=C/c2cccnc2)cc1 | 31 | · | · | · | · | -1 | ·
Cc1cc(C)n2nc(Sc3ncccc3[N+](=O)[O-])nc2n1 | 3 | · | · | -13 | · | -2 | ·
CC(=O)N1CCN(c2ccc(NC(=S)NC(=O)COc3ccc(C(C)(C)C)cc3)cc2)CC1 | -6 | 0.9 | 15 | 16 | 14 | -9 | ·
CCc1cc[n+](C2=C([O-])c3ccccc3C(=O)/C2=N\S(=O)(=O)c2cccs2)cc1 | 95* | 0.8 | 21 | -1 | 51* | 26 | 72* | Diaphorase 10uM=66*;Diaphorase 30uM=75*
Cn1c2ccccc2c(=O)c2ccc(NCc3ccc4c(c3)OCO4)cc21 | 17 | · | · | · | · | 5 | ·
O=C1S/C(=C\c2ccc(N3CCOCC3)o2)C(=O)N1Cc1c(F)cccc1Cl | 75* | 0.7 | 28 | 20 | 11 | -1 | 17
Oc1ccc(/C=N/Nc2ccnc3cc(Cl)ccc23)cc1O | -3 | · | · | -5 | · | -3 | ·
O=C(CNc1ccccc1)c1ccc([N+](=O)[O-])cc1 | 64* | 0.9 | 10 | 1 | 5 | -13 | 2
CC(C)(C)c1ccc(COC(=O)CNC(=O)CNC(=O)Cc2ccccc2)cc1 | 10 | 0.9 | 6 | 3 | 8 | -4 | ·
COC(=O)CCC(C(=O)CN1C(=O)c2ccccc2C1=O)N1C(=O)c2ccccc2C1=O (stereo not given) | -1 | · | · | · | · | -7 | ·
CCOC(=O)c1cnc2ccc(C(=O)OC)cc2c1NCCN1CCOCC1 | 71* | 1 | 3 | -32 | 2 | 1 | 16
Cc1ccc(/C(C#N)=C\c2ccc(N3CCOCC3)o2)cc1 | 72* | 0.9 | 5 | -6 | -10 | -4 | -2
CCCCCCn1c(=O)n2n(c1=O)[C@@H]1CN(S(=O)(=O)c3ccc(C)cc3)C[C@]1(O)[C@@H](OC(=O)NCC1CCCCC1)C2 | 65* | · | · | · | · | · | -26
c1ccc(CN=C2NN=C(c3ccccc3)CS2)cc1 | 15 | 1 | 5 | -8 | 8 | -14 | ·
Cc1cc(C(=O)O)ccc1-n1c(C)cc(C=C2C(=O)c3ccccc3C2=O)c1C | 80* | 0.7 | 29 | -11 | 0 | 2 | 47* | Diaphorase 10uM=60*;Diaphorase 30uM=41
N#CC1=C2SCN(Cc3ccco3)CN2C(=O)CC1c1cccc2ccccc12 (stereo not given) | 63* | 0.6 | 42 | -7 | 28 | 14 | 15
CCOC(=O)c1c2c(n(-c3ccc(OC)cc3)c1C)C(=O)C(=O)c1ccccc1-2 | 72* | · | · | · | · | 28 | 36
CC1(OC(=O)C2CCCC2)C(=O)C=C2C=C(c3ccsc3)N(C(CO)CO)C=C2C1=O (stereo not given) | 66* | · | · | -29 | · | 20 | 7
O=C(CCc1ccc(O)c(O)c1)N/N=C/c1ccc2c(c1)OCO2 | 62* | · | · | · | · | 5 | 34
SMILES | PfGluPho inh | Diaph act CS | Diaphorase inh | TbHK1 inh | G6PDH counter | HKDC1 inh | PfGluPho conf | others
COc1ccc(C(=O)Nc2cc(C)c(NC(=O)c3ccccn3)cn2)cc1 | 67* | · | · | · | · | -2 | 19
Nc1cccc2nsnc12 | 44 | · | · | -4 | · | 21 | ·
COc1ccc(C(=O)n2c(C)c(CCO)c(=O)n2C)cc1 | -4 | 1 | -3 | 3 | 3 | -4 | ·
COc1nnc(-c2ccc(N3CCOCC3)c(NC(=O)C3CCCCC3)c2)c2ccccc12 | 0 | 0.8 | 17 | -3 | -4 | 8 | ·
COc1cccc(Nc2cc(C)c3ccccc3n2)c1 | 61* | · | · | · | · | -2 | -10
Cc1ccc(S(=O)(=O)Nc2cccc(C(=O)NCCCn3ccnc3)c2)cc1F | -4 | · | · | · | · | 3 | ·
CCNC(=O)c1cc2c(=O)n3cccc(C)c3nc2n(Cc2ccc(C)cc2)c1=N | 49 | 1 | 1 | -7 | 1 | 1 | ·
O=S(=O)(Nc1ccccc1F)c1cccc(NC(=S)NCCN2CCOCC2)c1 | 96* | · | · | · | · | -18 | 77* | Diaphorase 10uM=-1;Diaphorase 30uM=-10
COc1cccc(/C=N/NC(=O)CCC(=O)Nc2ccc(Br)cc2)c1 | -1 | · | · | · | · | -1 | ·
O=C(CSc1ccc(Cl)cc1)N/N=C/c1cccnc1 | 63* | 0.9 | 6 | 6 | 4 | -2 | 36
COc1ccc(NC(=S)N(CCC(C)C)C2CCN(C(C)C)CC2)cc1Cl | 69* | · | · | · | · | -4 | 83* | Diaphorase 10uM=-13;Diaphorase 30uM=-14
CC(=O)OCCNc1cc(N2CCN(C)CC2)c2noc3c2c1C(=O)c1ccccc1-3 | 85* | 0.8 | 21 | -8 | 22 | 31 | -26
COc1ccc(NC(=O)Cc2c[nH]c3ccccc23)cc1S(=O)(=O)N1CCOCC1 | 13 | 0.9 | 8 | -1 | 2 | -2 | ·
NS(=O)(=O)c1ccc(NCc2c(F)cccc2Cl)cc1 | 16 | 0.8 | 17 | 1 | 10 | 7 | ·
Cc1ccc(S(=O)(=O)c2c(O)c3ccc(C(=O)O)cc3[nH]c2=O)cc1 | -18 | · | · | · | · | -2 | ·
O=S(=O)(c1ccccc1)N1CCC2(CC1)OCCO2 | 10 | 0.9 | 11 | 6 | -5 | -8 | ·
CN(C)CCNC(=O)c1cccc2ccc(-c3ccc(-c4ccccc4)cc3)nc12 | 95* | · | · | · | · | -5 | 15
O=C(NC1CCCCC1)C(=S)NCCc1ccccc1 | 65* | 1 | 3 | 3 | 5 | -4 | 4
Cc1ccc(NC(=O)C2C(=O)N(CCO)C3(C)CC2c2ccccc2O3)cc1 (stereo not given) | 65* | 1 | 2 | -4 | 6 | 2 | 33

Assay outcomes deposited in PubChem BioAssay by several laboratories.
